Data published in ChEMBL document CHEMBL3227998, “Synthesis and pharmacological activity of 2,3,4,5,-tetrahydro-1,5-methano-1H-3-benzazepines” (J Med Chem, 1979).
The source made the active and inactive calls. No cut-off for these calls is given here.

Tests used:
[1] = system: Mus musculus; assay: (§1) Toxicity in sc dosed mouse; type: organism-based; details: in vivo
[2] = system: Mus musculus; assay: Analgesic activity in sc dosed mouse by eddy's hot-plate method; type: functional
Summary of the method: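 Mice were given aqueous solutions of the oxalate salts subcutaneously. Antinociception was read by the Eddy hot-plate method, and analgesic potency was expressed as ED50 in mg/kg.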

[3] = system: Mus musculus; assay: Inhibition of morphine-induced response in mouse at 1 mg/kg, sc by tail-flick antagonist assay; type: functional; set-up: scale not given: the % may be the effect or the level left; details: route subcutaneous
[4] = system: Mus musculus; assay: Inhibition of morphine-induced response in mouse at 0.3 mg/kg, sc by tail-flick antagonist assay; type: functional; set-up: scale not given: the % may be the effect or the level left; details: route subcutaneous
[5] = system: Mus musculus; assay: Inhibition of morphine-induced response in mouse at 3 mg/kg, sc by tail-flick antagonist assay; type: functional; set-up: scale not given: the % may be the effect or the level left; details: route subcutaneous
[6] = as §1; type: organism-based; details: in vivo

Compound	Activity [1]	Activity [2]	ED50 [2]	also measured
O=C(O)C(=O)O.c1ccc(CCN2CC3CC(C2)c2ccccc23)cc1	Non-toxic	inactive	–	–
CC(C)=CCN1CC2CC(C1)c1ccccc12.O=C(O)C(=O)O	Toxic	inactive	–	–
COc1ccc2c3c1O[C@H]1[C@@H](O)C=C[C@H]4[C@@H](C2)N(C)CC[C@@]341 [CODEINE]	–	–	5.8 mg/kg	–
CCCN1CC2CC(C1)c1ccccc12.O=C(O)C(=O)O	Toxic	inactive	–	Activity [3]: 47%
O=C(O)C(=O)O.c1ccc2c(c1)C1CC2CN(CC2CC2)C1	Toxic	inactive	–	Activity [4]: 58%
c1ccc2c(c1)C1CCNCC2C1 (stereo not drawn)	–	–	4.9 mg/kg	–
C=CCN1CC2CC(C1)c1ccccc12.O=C(O)C(=O)O	–	–	15.6 mg/kg	Activity [5]: 56%; LD50 [6]: 47 mg/kg
c1ccc2c(c1)CC1CC2CCN1 (stereo not drawn)	–	–	10.2 mg/kg	–
CN1CC2CC(C1)c1ccccc12.O=C(O)C(=O)O	Toxic	inactive	–	–
